Data: ChEMBL document CHEMBL4837209, “Synthesis and BK channel-opening activity of 2-amino-1,3-thiazole derivatives” (Bioorg Med Chem Lett, 2021)
Active and inactive are the calls of the source. The calls are words filed in the database; no cut-off is given here.

Columns and labels:
[1] = molecular target: Calcium-activated potassium channel subunit alpha-1 (Homo sapiens) (UniProt Q12791); assay: Opening of BK channel in human AD293 cells assessed as relative fluorescence unit at 5 uM by cell-based fluorescence assay relative to control
How it was run: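 FluxOR Tl⁺-flux assay in AD-293 cells expressing hyperactive mutant BK channels (G803D/N806K). Each fluorescence trace was normalized to its own basal level to give RFU. ΔRFU with compound at 5 μM was expressed versus the drug-free control. DMSO served as negative control and CTBIC at a fixed concentration as positive control. Values are means of at least three separate measurements.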

[2] = molecular target: Calcium-activated potassium channel subunit alpha-1 (Homo sapiens) (UniProt Q12791); assay: […] of BK calcium channel in human AD293 cells assessed as relative fluorescence unit at 1 to 30 uM in presence of 1 uM paxilline by cell-based fluorescence assay; conditions: dose 1-30 µM
How it was run: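 FluxOR Tl⁺-flux fluorescence in AD-293 cells expressing G803D/N806K mutant BK channels. Compounds were tested at 1–30 μM, alone and co-applied with 1 μM paxilline to confirm the BK dependence of the signal. Signals were normalized to the basal level of each trace. Student t-test was used.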

[3] = molecular target: Calcium-activated potassium channel subunit alpha-1 (Rattus norvegicus) (UniProt Q62976); assay: […] of rat BK calcium channel expressed in Xenopus laevis oocytes assessed as maximum conductance at 10 uM at -80 to 200 mV by patch clamp assay relative to control; type: cell-based; conditions: Oocyte
How it was run: (§1)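 Rat BK α-subunit (Slo1) expressed in Xenopus laevis oocytes. Currents were recorded by gigaohm-seal patch clamp in the outside-out configuration. Macroscopic currents were evoked by voltage pulses from -80 to 200 mV, with and without compound. Student t-test was used.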

[4] = molecular target: Calcium-activated potassium channel subunit alpha-1 (Rattus norvegicus) (UniProt Q62976); assay: […] of rat BK calcium channel expressed in Xenopus laevis oocytes assessed as increase in outward current tail at 10 uM at -80 to 200 mV by patch clamp assay; type: cell-based; conditions: Oocyte; how it was run: as §1
[5] = molecular target: Calcium-activated potassium channel subunit alpha-1 (Homo sapiens) (UniProt Q12791); assay: Opening of BK channel in human AD293 cells assessed as relative fluorescence unit by cell-based fluorescence assay; conditions: dose 1-30 µM
[6] = molecular target: Calcium-activated potassium channel subunit alpha-1 (Rattus norvegicus) (UniProt Q62976); assay: […] of rat BK calcium channel expressed in Xenopus laevis oocytes assessed as increase in inward current tail at 10 uM at -80 to 200 mV by patch clamp assay; type: cell-based; conditions: Oocyte; how it was run: as §1
[7] = molecular target: Calcium-activated potassium channel subunit alpha-1 (Rattus norvegicus) (UniProt Q62976); assay: […] of rat BK calcium channel expressed in Xenopus laevis oocytes assessed as V1/2 at 10 uM at -80 to 200 mV by patch clamp assay; type: cell-based; conditions: Oocyte; how it was run: as §1
[8] = molecular target: Calcium-activated potassium channel subunit alpha-1 (Rattus norvegicus) (UniProt Q62976); assay: […] of rat BK calcium channel expressed in Xenopus laevis oocytes assessed as G-V shift toward more negative voltage at 10 uM at -80 to 200 mV by patch clamp assay; type: cell-based; conditions: Oocyte; how it was run: as §1

Calcium-activated potassium channel subunit alpha-1 (Rattus norvegicus), sequence (Q62976 whole entry): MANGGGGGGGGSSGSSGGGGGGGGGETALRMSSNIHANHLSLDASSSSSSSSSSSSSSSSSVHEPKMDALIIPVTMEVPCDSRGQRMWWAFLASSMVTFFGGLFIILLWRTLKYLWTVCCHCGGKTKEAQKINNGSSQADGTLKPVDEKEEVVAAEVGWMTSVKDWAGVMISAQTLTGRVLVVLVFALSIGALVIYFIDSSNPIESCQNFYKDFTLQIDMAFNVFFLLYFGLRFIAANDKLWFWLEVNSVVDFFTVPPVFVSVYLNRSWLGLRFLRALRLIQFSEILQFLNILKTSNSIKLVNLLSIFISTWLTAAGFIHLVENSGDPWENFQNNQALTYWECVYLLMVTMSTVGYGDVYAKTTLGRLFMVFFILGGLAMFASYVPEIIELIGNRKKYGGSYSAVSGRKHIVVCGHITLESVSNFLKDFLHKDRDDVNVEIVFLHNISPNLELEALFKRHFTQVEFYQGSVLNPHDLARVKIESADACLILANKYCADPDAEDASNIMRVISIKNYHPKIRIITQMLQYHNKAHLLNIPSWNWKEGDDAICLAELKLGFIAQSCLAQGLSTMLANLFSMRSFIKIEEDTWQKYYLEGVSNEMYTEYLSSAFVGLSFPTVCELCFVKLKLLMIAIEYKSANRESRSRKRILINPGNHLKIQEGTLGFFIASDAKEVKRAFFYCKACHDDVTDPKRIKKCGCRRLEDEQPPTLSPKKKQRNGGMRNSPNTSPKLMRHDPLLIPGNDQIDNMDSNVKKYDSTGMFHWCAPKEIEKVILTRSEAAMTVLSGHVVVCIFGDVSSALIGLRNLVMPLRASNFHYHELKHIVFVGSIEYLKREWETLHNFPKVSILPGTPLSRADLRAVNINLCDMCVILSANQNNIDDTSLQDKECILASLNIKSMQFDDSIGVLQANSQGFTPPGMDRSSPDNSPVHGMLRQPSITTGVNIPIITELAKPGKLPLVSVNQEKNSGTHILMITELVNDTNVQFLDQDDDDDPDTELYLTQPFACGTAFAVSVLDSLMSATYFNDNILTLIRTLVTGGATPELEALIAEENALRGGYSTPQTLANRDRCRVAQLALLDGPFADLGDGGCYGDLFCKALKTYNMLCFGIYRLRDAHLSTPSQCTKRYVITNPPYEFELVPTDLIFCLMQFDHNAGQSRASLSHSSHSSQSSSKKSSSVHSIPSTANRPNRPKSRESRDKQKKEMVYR
Calcium-activated potassium channel subunit alpha-1 (Homo sapiens), sequence (Q12791 whole entry): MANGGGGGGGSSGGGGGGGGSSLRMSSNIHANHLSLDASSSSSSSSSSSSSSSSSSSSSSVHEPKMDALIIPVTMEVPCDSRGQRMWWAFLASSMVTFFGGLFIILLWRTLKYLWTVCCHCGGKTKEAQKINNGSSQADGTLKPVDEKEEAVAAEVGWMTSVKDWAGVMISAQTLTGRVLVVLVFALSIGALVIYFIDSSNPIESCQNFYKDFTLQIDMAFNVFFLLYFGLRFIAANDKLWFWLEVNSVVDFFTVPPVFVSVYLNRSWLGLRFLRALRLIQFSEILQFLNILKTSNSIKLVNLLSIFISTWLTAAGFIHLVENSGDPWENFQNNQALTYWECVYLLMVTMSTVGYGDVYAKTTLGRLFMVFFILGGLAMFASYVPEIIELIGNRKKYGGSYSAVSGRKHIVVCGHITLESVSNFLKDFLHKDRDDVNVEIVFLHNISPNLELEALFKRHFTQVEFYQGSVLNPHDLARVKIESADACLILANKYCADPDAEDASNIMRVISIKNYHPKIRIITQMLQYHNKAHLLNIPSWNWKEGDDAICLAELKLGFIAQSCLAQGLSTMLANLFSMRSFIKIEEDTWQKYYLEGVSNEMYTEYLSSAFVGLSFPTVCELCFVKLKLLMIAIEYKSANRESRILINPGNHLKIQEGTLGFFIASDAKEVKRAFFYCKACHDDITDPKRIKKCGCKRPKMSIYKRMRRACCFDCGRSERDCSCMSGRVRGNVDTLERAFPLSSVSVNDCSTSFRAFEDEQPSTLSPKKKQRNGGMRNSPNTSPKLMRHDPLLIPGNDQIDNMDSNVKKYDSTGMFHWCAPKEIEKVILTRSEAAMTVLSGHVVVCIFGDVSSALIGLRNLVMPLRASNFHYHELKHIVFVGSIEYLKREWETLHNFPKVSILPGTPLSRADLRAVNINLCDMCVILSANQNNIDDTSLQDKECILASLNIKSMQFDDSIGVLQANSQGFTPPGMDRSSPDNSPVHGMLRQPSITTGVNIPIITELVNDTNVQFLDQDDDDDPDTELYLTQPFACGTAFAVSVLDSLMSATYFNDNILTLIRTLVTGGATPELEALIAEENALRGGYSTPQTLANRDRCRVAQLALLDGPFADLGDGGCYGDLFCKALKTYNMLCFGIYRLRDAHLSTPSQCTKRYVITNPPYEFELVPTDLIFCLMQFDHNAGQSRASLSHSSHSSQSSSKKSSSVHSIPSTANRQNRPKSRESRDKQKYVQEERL

RFU [1] | Compound | other results
1.06 | N#Cc1ccccc1Cc1cnc(N)s1 | –
0.94 | Nc1ncc(Cc2ccc([N+](=O)[O-])cc2)s1 | –
1.08 | Nc1ncc(Cc2cccnc2)s1 | –
1.21 | N#Cc1ccc(Cc2cnc(N)s2)cc1 | –
1.02 | COc1cccc(Cc2cnc(N)s2)c1 | –
0.94 | Nc1ncc(C(=O)c2ccc(Br)cc2)s1 | –
0.94 | COc1ccccc1Cc1cnc(N)s1 | –
1.11 | Cc1ccc(Cc2cnc(N)s2)cc1 | –
1.02 | COc1ccc(Cc2cnc(N)s2)cc1 | –
1.37 | Cc1ccccc1Cc1cnc(N)s1 | –
1.08 | Nc1ncc(C(=O)c2ccc(C(F)(F)F)cc2)s1 | –
1.27 | Cc1cccc(Cc2cnc(N)s2)c1 | –
0.94 | O=C(CCl)Nc1ncc(Cc2ccc(Br)cc2)s1 | –
1 | N#Cc1cccc(Cc2cnc(N)s2)c1 | –
1.13 | Nc1ncc(Cc2ccccc2Cl)s1 | –
1.11 | Nc1ncc(Cc2ccncc2)s1 | –
1.59 | Nc1ncc(Cc2ccc(Cl)cc2)s1 | –
2.67 | Nc1ncc(Cc2ccccc2Br)s1 | inhibition [2]: Active; fold change (FC) [3]: 1.4; Activity [4]: Active; inhibition [5]: Dose-Dependent Effect; Activity [6]: Active; V1/2 [7]: 23.4 mV; Activity [8]: Active
1.07 | Nc1ncc(Cc2ccccc2C(F)(F)F)s1 | –
0.97 | COc1cc(Cc2cnc(N)s2)cc(C(F)(F)F)c1 | –
1.37 | Nc1ncc(Cc2cccc(Br)c2)s1 | –
1.22 | Nc1ncc(Cc2cccc(C(F)(F)F)c2)s1 | –
3.3 | O=C(O)c1ccc(Cl)c2c1[nH]c1c3ccc(C(F)(F)F)cc3oc12 | –
1.85 | Nc1ncc(Cc2ccc(Br)cc2)s1 | –
2.1 | Nc1ncc(Cc2ccc(C(F)(F)F)cc2)s1 | inhibition [2]: Active; fold change (FC) [3]: 1.3; Activity [4]: Active; inhibition [5]: Dose-Dependent Effect; Activity [6]: Active; V1/2 [7]: 24.5 mV; Activity [8]: Active
1.51 | Nc1ncc(Cc2cccc(Cl)c2)s1 | –
1.14 | CC(=O)Nc1ncc(Cc2ccc(Br)cc2)s1 | –
